Laboratory results from ChEMBL document CHEMBL4428034, “Bioactive Isoprenoid-Derived Natural Products from a Dongsha Atoll Soft Coral Sinularia erecta” (J Nat Prod, 2016).

What was measured:
K562 = experiment: Cytotoxicity against human K562 cells assessed as growth inhibition after 3 days by alamar blue assay; format: functional, cell-based; conditions: K562, 72 h
Neutrophil [1] = experiment: Anti-inflammatory activity in FMLP/CB-stimulated human neutrophils assessed as inhibition of elastase release at 10 uM preincubated for 5 mins followed by FMLP/CB stimulation for 10 mins using MeO-Suc-Ala-Ala-Pro-Val-p-nitroanilide as substrate relative to control; format: functional
Outline: (§1)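 Percent inhibition at 10 μM relative to control in fMLP/CB-stimulated human neutrophils. Values are mean ± SEM (n = 3), with significance tested against the control value.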

Neutrophil [2] = experiment: Anti-inflammatory activity in FMLP/CB-stimulated human neutrophils assessed as inhibition of superoxide generation at 10 uM preincubated for 5 mins followed by cytochalasin B and FMLP stimulation for 3 mins and 10 mins respectively by ferricytochrome c reduction based assay relative to control; format: functional; outline: as §1
MOLT-4 = experiment: Cytotoxicity against human MOLT4 cells assessed as growth inhibition after 3 days by alamar blue assay; format: functional, cell-based; conditions: MOLT-4, 72 h
Outline: (§2)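 Cells were seeded at 5 × 10^3 to 1 × 10^4 per well and kept in a humidified 5% CO2 incubator. After 3 days in culture, Alamar Blue was added for 4 h and absorbance read at 595 nm. IC50 is the concentration that reduced cell growth by 50%.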

Neutrophil [3] = experiment: Anti-inflammatory activity in FMLP/CB-stimulated human neutrophils assessed as inhibition of elastase release preincubated for 5 mins followed by FMLP/CB stimulation for 10 mins using MeO-Suc-Ala-Ala-Pro-Val-p-nitroanilide as substrate; format: functional, cell-based
Outline: (§3)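 In fMLP/CB-stimulated human neutrophils, IC50 was taken as the concentration giving 50% inhibition. Values are mean ± SEM (n = 3).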

Neutrophil [4] = experiment: Anti-inflammatory activity in FMLP/CB-stimulated human neutrophils assessed as inhibition of superoxide generation preincubated for 5 mins followed by cytochalasin B and FMLP stimulation for 3 mins and 10 mins respectively by ferricytochrome c reduction based assay; format: functional, cell-based; outline: as §3
CCRF-CEM = experiment: Cytotoxicity against human CCRF-CEM cells assessed as growth inhibition after 3 days by alamar blue assay; format: functional, cell-based; conditions: 72 h; outline: as §2

| IC50 (Neutrophil [3]) [µM] | IC50 (Neutrophil [4]) [µM] | SMILES | IC50 (K562) [µM] | inhibition at 10 µM (Neutrophil [1]) [%] | inhibition at 10 µM (Neutrophil [2]) [%] | IC50 (MOLT-4) [µM] | IC50 (CCRF-CEM) [µM] |
| --- | --- | --- | --- | --- | --- | --- | --- |
| > 10 | > 10 | C=C(C)C(CCC(C)=O)C[C@@H]1O[C@@]1(C)C/C=C/C(C)=O (stereo partly specified) | 8.6 | 17 | 13 | 9.7 | – |
| > 10 | > 10 | C=C(C)[C@@H]1CCC2=C[C@H](C[C@@]3(C)CC(=O)[C@H](CC(=O)C1)O3)OC2=O | – | 19 | 15 | – | – |
| 3.8 | 8.5 | C=C(C(=O)OC)[C@H]1CC(=O)C[C@@H]2O[C@@H]3[C@H](C[C@](C)(O)CC2=O)OC(=O)[C@@]32O[C@@H]2C1 | – | 93 | 55 | – | – |
| > 10 | > 10 | COC(=O)[C@@]1(CCl)O[C@@]2(O)C[C@H]1C[C@@H](O)[C@]13O[C@H]1[C@H](C[C@@]1(C)CC(=O)[C@H](C2)O1)OC3=O | – | 14 | 7 | – | – |
| 0.9 | 2.3 | C=C(C)[C@@H]1C[C@H]2O[C@](O)(C1)C[C@@H](OC(C)=O)C(=O)/C=C(/C)C[C@@H]1OC(=O)[C@]23O[C@@H]13 | – | 113 | 100 | – | – |
| 1 | > 10 | CCCCCCCCC/C(C)=C\C(=O)NCCc1ccc(O)cc1 | – | 102 | 48 | 9.7 | 6.3 |
| 0.3 | 0.07 | CC[C@H](Nc1ncnc2[nH]cnc12)c1nc2cccc(F)c2c(=O)n1-c1ccccc1 [IDELALISIB] | – | 100 | 103 | – | – |

| SMILES | IC50 (Neutrophil [3]) [µM] | IC50 (Neutrophil [4]) [µM] | IC50 (K562) [µM] | inhibition at 10 µM (Neutrophil [1]) [%] | inhibition at 10 µM (Neutrophil [2]) [%] | IC50 (MOLT-4) [µM] | IC50 (CCRF-CEM) [µM] |
| --- | --- | --- | --- | --- | --- | --- | --- |
| C=C(C)[C@@H]1CCC(=C)[C@@H](OO)CCC(=C)[C@H]2CC[C@@](C)(O2)[C@@H](O)C1 | > 10 | > 10 | 9.2 | 33 | 24 | – | – |
| C=C(C)[C@H]1CC(=O)[C@@H]2[C@@H](C1)[C@H]1C(=O)O[C@H]3C[C@@]4(C)O[C@@H]2C(=O)[C@H]4[C@@H]13 | > 10 | > 10 | – | 18 | 16 | – | – |
